Where only a bound is given, the exact number is not on record here.

The text below walks through data of ChEMBL document CHEMBL1148546, “3-Arylpiperazinylethyl-1H-pyrrolo[2,3-d]pyrimidine-2,4(3H,7H)-dione derivatives as novel, high-affinity and selective alpha(1)-adrenoceptor ligands” (Bioorg Med Chem Lett, 2006).

Experiment [1] deals with T1, Alpha-1D adrenergic receptor (Rattus norvegicus) (UniProt P23944).
T1 sequence (whole entry): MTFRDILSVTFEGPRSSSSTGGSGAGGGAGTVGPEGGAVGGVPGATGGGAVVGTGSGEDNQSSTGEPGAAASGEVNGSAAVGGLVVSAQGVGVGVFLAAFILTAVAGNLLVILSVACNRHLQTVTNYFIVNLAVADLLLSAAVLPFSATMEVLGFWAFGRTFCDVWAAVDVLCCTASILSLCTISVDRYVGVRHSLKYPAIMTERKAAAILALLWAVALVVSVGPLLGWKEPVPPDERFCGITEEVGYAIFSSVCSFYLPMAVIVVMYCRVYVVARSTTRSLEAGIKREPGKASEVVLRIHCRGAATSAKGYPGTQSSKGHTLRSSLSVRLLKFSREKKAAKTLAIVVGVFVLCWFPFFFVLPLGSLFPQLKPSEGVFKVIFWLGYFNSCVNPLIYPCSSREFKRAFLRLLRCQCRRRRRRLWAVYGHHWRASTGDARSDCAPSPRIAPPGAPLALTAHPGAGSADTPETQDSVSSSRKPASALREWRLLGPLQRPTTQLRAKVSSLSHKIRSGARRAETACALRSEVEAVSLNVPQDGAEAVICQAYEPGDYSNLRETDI
The experiment is described as follows: Antagonistic activity at ADRA1D in rat thoracic aorta. It is filed as functional, tissue-based. In outline:
(§1)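 Antagonism in isolated rat tissues: prostatic vas deferens (α1A), spleen (α1B), thoracic aorta (α1D). Each compound tested at a single concentration, and each concentration was investigated at least four times. pKb was calculated by the van Rossum method. pA2 was derived from Arunlakshana–Schild plots. WB4101 was used as the standard.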

For experiment [2], the target named is Alpha adrenergic receptor 1A and 1D (Rattus norvegicus) (UniProt P23944+P43140). The experiment is described as follows: Selectivity for ADRA1D over ADRA1A. It is filed as protein assay. In a few lines:
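Subtype selectivity is the antilog of the difference between the pKb values at α1A, α1B and α1D, measured in isolated rat prostatic vas deferens, spleen and thoracic aorta.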

Experiment [3] addresses T2, Adrenergic receptor alpha-1 (Homo sapiens, UniProt P35348+P25100+P35368).
T2 sequence (P35348 whole entry): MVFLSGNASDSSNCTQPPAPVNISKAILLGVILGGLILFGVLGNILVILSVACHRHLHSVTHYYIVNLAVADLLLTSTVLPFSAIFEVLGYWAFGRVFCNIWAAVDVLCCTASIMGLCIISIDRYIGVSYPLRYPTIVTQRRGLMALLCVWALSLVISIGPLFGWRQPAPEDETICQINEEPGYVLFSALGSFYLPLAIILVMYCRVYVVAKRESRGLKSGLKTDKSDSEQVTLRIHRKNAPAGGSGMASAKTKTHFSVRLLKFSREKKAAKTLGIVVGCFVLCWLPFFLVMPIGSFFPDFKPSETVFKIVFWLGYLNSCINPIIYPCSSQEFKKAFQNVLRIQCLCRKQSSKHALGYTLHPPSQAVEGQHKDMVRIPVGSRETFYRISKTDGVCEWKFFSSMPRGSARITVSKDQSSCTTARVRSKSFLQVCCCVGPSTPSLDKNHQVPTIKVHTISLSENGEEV
T2 sequence (P25100 whole entry): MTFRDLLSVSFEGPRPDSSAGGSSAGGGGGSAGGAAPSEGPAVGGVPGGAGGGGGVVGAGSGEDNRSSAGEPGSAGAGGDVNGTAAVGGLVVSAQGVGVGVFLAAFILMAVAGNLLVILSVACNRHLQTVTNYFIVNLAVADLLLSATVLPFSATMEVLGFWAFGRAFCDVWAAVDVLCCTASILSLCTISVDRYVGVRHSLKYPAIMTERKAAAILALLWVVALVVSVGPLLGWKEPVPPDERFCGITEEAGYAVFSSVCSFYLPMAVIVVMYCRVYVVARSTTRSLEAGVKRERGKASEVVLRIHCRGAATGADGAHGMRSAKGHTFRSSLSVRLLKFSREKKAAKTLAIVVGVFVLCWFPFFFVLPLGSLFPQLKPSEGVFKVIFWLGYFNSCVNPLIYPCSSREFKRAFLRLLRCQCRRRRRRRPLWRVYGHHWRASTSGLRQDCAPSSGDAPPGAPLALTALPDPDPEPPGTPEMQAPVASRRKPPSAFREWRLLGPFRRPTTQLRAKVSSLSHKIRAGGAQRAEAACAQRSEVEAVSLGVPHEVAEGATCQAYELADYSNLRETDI
T2 sequence (P35368 whole entry): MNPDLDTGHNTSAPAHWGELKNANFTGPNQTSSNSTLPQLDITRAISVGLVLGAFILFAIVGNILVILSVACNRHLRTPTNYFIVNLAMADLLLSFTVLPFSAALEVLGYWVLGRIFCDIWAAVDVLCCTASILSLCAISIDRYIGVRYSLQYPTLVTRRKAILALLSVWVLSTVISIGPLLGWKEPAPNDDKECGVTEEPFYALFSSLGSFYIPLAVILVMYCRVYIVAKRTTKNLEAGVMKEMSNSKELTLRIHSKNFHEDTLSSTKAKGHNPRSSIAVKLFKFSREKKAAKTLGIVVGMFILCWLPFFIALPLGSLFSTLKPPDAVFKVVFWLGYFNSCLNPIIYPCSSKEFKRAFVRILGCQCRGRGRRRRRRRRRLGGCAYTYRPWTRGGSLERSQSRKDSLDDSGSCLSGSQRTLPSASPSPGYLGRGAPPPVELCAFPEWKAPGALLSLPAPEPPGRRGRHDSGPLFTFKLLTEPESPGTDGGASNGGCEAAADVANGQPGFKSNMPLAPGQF
Briefly: Binding affinity to adrenergic alpha-1 receptor. The class given is protein assay.

A further experiment deals with D(1A) dopamine receptor (Homo sapiens, UniProt P21728). The experiment is described as follows: Binding affinity to dopamine D1 receptor.
In the next experiment the target is D(2) dopamine receptor (Homo sapiens, UniProt P14416). The experiment is described as follows: Binding affinity to dopamine D2 receptor.
The nature of experiment [4]: Selectivity for dopamine D2 over adrenergic alpha-1 receptor. In a few lines: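 Selectivity is the ratio of Ki at 5-HT1A, D1 or D2 to Ki at α1. Ki values are means (±SD) of three separate experiments.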
Experiment [5] addresses T3, Alpha-1A adrenergic receptor (Rattus norvegicus) (UniProt P43140).
T3 sequence (whole entry): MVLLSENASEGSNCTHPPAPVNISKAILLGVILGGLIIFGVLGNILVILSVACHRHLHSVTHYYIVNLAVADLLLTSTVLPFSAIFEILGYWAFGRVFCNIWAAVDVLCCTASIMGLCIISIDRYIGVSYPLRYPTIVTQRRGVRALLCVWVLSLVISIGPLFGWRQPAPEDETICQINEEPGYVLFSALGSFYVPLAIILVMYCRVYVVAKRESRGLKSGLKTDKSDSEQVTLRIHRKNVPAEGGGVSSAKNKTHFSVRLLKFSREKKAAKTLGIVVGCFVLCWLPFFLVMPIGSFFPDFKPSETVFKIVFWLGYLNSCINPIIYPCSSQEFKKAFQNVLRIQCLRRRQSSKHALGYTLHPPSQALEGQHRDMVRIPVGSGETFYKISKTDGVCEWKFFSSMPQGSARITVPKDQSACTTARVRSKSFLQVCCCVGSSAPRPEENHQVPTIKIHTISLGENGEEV
The experiment is described as follows: Antagonistic activity at ADRA1A in isolated rat prostatic vas deferens. The class given is functional, tissue-based. In a few lines:
as §1

D(2) dopamine receptor, sequence (P14416 whole entry): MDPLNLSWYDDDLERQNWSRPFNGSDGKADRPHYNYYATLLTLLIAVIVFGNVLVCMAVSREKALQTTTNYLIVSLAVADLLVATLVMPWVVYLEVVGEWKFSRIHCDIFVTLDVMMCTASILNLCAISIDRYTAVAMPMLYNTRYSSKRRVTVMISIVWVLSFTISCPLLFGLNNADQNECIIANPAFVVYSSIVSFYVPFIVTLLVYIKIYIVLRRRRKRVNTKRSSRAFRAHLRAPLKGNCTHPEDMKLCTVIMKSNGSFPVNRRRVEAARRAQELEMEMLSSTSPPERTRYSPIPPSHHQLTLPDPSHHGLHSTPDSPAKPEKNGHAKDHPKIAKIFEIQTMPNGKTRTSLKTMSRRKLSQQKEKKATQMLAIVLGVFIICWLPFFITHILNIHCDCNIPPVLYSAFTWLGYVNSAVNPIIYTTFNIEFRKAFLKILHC
D(1A) dopamine receptor, sequence (P21728 whole entry): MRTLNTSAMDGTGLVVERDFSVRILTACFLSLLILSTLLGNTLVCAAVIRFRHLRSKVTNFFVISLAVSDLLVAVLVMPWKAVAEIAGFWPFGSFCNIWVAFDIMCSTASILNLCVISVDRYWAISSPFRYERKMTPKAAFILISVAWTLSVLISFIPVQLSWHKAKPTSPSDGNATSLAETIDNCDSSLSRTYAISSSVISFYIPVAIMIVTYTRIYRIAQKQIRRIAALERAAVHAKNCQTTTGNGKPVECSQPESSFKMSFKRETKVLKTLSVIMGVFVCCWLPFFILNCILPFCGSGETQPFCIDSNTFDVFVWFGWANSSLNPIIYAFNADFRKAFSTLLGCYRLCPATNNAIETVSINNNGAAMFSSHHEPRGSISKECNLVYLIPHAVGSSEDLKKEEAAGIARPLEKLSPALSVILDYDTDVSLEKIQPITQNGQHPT

As for `O=c1[nH]c2[nH]c(-c3ccc(Cl)cc3)cc2c(=O)n1CCN1CCN(c2ccccc2Cl)CC1`, the pKb in experiment [1] is 7.66; in experiment [5], 6.41. Also, the Ratio pKb in experiment [2] worked out at 18. For the same compound, the Ki in experiment [3] was found to be 2.64 nM; at D(1A) dopamine receptor, 544 nM; at D(2) dopamine receptor, 2370 nM. Further, the Ratio Ki in experiment [4] was 898.
Regarding `Cc1ccc(-c2cc3[nH]c(=O)n(CCN4CCN(c5ccccc5Cl)CC4)c(=O)c3[nH]2)cc1`, the values for the pKb in experiment [1] and in experiment [5] were 6.44 and 6.72, respectively. Besides, the Ratio pKb in experiment [2] was 0.5. The Ki was 17.26 nM in experiment [3], more than 10000 nM on D(1A) dopamine receptor and more than 10000 nM on D(2) dopamine receptor. Further, the Ratio Ki in experiment [4] was more than 500.
On to `Cc1ccc(-c2cc3c(=O)n(CCN4CCN(c5ccccc5Cl)CC4)c(=O)[nH]c3[nH]2)cc1`, for which the pKb in experiment [1] came to 7.78; in experiment [5], 7.25. In addition, in experiment [2], the Ratio pKb turned out to be 3. For the same compound, the Ki in experiment [3] was 11.71 nM; on D(1A) dopamine receptor, 389 nM; on D(2) dopamine receptor, 1720 nM. Further, the Ratio Ki in experiment [4] stood at 147.
As to `COc1ccc(-c2cc3c(=O)n(CCN4CCN(c5ccccc5Cl)CC4)c(=O)[nH]c3[nH]2)cc1`, the figures for the pKb in experiment [1] and in experiment [5] were 7.69 and 7.48, respectively. The Ratio pKb in experiment [2] is 2. Besides, the Ki in experiment [3] is 16.4 nM; on D(1A) dopamine receptor it was 272 nM; on D(2) dopamine receptor, 165 nM. Also, in experiment [4], the Ratio Ki is 10.
